≈ marks a conversion by molar mass, not a printed value.
How the values were obtained:
[1] = target: Tyrosine-protein kinase Lck (Homo sapiens, UniProt P06239); assay: Inhibition of Lck
[2] = target: Vascular endothelial growth factor receptor 2 (Homo sapiens, UniProt P35968); assay: Inhibition of KDR by HTRF assay
Procedure, shortened: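 KDR read by homogeneous time-resolved fluorescence with a biotinylated gastrin substrate. IC50 is the mean of two or more separate determinations, each in duplicate.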

[3] = test system: HUVEC; assay: Inhibition of FGF-induced proliferation of HUVEC cells; assay type: functional, cell-based; conditions: Homo sapiens
Procedure, shortened: (§1)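 Human umbilical vein endothelial cell proliferation driven by VEGF or by FGF; IC50 is the mean of two or more separate determinations, each in duplicate.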

[4] = test system: HUVEC; assay: Inhibition of VEGF-induced proliferation of HUVEC cells; assay type: functional, cell-based; conditions: Homo sapiens; procedure, shortened: as §1
[5] = target: Hepatocyte growth factor receptor (Homo sapiens, UniProt P08581); assay: Inhibition of c-Met
Hepatocyte growth factor receptor, sequence (P08581 whole entry): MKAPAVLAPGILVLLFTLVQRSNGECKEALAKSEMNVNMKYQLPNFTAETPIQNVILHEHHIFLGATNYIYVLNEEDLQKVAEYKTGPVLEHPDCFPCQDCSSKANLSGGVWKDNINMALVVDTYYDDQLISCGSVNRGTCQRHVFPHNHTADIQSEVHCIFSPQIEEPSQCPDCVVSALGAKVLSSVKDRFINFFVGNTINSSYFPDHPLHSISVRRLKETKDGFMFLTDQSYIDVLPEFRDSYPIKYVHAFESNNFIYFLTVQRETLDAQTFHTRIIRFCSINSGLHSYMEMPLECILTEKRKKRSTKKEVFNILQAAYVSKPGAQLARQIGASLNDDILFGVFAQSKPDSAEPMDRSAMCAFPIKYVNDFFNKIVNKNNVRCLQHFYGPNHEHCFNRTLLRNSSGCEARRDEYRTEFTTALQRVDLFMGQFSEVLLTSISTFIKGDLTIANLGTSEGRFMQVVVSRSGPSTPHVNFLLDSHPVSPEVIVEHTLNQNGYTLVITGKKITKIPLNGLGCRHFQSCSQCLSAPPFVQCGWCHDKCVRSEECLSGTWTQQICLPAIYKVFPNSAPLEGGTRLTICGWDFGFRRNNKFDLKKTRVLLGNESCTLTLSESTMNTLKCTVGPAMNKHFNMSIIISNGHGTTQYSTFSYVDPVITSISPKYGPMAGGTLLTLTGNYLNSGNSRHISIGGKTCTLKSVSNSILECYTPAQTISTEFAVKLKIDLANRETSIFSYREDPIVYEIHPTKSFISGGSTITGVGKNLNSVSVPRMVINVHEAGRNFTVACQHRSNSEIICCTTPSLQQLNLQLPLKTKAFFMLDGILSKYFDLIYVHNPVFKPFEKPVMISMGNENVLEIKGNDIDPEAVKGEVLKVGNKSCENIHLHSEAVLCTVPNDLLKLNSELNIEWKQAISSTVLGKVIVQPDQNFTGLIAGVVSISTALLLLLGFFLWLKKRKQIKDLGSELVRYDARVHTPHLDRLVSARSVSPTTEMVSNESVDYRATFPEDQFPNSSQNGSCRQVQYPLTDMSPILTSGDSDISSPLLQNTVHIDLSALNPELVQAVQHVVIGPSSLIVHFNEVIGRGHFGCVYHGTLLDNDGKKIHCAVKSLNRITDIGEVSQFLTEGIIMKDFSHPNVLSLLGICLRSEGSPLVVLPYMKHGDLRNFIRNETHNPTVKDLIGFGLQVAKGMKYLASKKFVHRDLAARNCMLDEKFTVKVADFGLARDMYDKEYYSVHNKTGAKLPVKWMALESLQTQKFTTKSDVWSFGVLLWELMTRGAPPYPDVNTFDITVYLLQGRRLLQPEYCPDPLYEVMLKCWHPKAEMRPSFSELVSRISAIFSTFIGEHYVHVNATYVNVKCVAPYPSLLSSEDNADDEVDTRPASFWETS

[6] = target: Angiopoietin-1 receptor (Homo sapiens, UniProt Q02763); assay: Inhibition of Tie2
Angiopoietin-1 receptor, sequence (Q02763 whole entry): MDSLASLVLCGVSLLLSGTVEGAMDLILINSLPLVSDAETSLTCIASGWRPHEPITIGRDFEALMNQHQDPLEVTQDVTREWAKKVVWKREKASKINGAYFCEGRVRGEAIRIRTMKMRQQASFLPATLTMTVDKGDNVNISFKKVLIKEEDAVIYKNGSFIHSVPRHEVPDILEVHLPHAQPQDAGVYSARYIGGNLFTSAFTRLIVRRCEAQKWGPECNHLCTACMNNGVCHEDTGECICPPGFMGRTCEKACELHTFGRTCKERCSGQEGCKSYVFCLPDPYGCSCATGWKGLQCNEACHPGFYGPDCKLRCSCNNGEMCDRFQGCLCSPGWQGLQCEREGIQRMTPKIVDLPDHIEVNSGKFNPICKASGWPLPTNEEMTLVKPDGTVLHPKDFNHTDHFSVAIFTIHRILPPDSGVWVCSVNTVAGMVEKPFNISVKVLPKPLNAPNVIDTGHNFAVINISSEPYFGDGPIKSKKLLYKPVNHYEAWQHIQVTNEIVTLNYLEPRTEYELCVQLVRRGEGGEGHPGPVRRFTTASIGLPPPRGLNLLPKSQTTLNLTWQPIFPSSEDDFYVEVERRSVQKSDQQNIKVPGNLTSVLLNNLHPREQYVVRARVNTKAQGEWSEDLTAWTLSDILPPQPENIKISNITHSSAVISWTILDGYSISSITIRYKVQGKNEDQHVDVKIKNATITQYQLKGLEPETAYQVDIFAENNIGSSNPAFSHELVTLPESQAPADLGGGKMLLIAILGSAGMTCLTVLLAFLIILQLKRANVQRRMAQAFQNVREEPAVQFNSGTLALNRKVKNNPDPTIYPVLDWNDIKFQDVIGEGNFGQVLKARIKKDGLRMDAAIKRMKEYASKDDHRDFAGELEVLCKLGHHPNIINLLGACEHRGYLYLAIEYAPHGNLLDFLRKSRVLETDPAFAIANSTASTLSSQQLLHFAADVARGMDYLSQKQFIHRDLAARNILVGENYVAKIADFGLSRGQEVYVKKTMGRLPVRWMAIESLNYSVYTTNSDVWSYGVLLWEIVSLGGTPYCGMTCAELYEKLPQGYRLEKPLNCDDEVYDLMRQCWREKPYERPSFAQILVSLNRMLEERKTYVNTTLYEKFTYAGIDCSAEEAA

[7] = Half life in Sprague-Dawley rat at 0.5 mg/kg, iv; assay type: ADME, organism-based; design: dose 0.5 mg/kg, route intravenous; conditions: in vivo
Procedure, shortened: (§2)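 Male Sprague Dawley rats; single dose, 0.5 mg/kg iv or 2 mg/kg po; mean pharmacokinetic parameters reported.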

[8] = Metabolic stability in human liver microsomes; assay type: ADME, Microsome; conditions: read-out: Stability
Procedure, shortened: (§3)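 In vitro stability on incubation with human or rat liver microsomal preparations.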

[9] = Metabolic stability in rat liver microsomes; assay type: ADME, Microsome; conditions: read-out: Stability; procedure, shortened: as §3
[10] = Volume of distribution at steady state in Sprague-Dawley rat at 0.5 mg/kg, iv; assay type: ADME, organism-based; design: dose 0.5 mg/kg, route intravenous; conditions: in vivo, read-out: Vdss; procedure, shortened: as §2
[11] = Clearance in Sprague-Dawley rat at 0.5 mg/kg, iv; assay type: ADME, organism-based; design: dose 0.5 mg/kg, route intravenous; conditions: in vivo; procedure, shortened: as §2
[12] = Cmax in Sprague-Dawley rat at 2 mg/kg, po; assay type: ADME, organism-based; design: dose 2 mg/kg, route oral; conditions: in vivo; procedure, shortened: as §2
[13] = Solubility in simulated intestinal fluid; assay type: physicochemical
Procedure, shortened: (§4)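 Equilibrium solubility measured in 0.01 N HCl, PBS (pH 7), and simulated intestinal fluid.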

[14] = Solubility in 0.01 N HCl; assay type: physicochemical; procedure, shortened: as §4
[15] = Oral bioavailability in Sprague-Dawley rat at 2 mg/kg, po; assay type: ADME, organism-based; conditions: in vivo; procedure, shortened: as §2
[16] = Tmax in Sprague-Dawley rat at 2 mg/kg, po; assay type: ADME, organism-based; design: dose 2 mg/kg, route oral; conditions: in vivo; procedure, shortened: as §2
[17] = Solubility in PBS at pH 7; assay type: physicochemical; procedure, shortened: as §4
[18] = AUC (0 to infinity) in Sprague-Dawley rat at 2 mg/kg, po; assay type: ADME, organism-based; design: time infinity, dose 2 mg/kg, route oral; conditions: plasma; procedure, shortened: as §2
[19] = AUC in VEGF-soaked disk implanted Sprague-Dawley rat at […]; assay type: ADME, organism-based; design: dose 0.16 mg/kg; conditions: plasma, read-out: ED50
[20] = Cmax in VEGF-soaked disk implanted Sprague-Dawley rat at […]; assay type: ADME, organism-based; design: dose 0.16 mg/kg; conditions: in vivo, read-out: ED50
[21] = simulated intestinal fluid, read-out: Solubility
[22] = 0.01 N HCl, read-out: Solubility

Tyrosine-protein kinase Lck, sequence (P06239 whole entry): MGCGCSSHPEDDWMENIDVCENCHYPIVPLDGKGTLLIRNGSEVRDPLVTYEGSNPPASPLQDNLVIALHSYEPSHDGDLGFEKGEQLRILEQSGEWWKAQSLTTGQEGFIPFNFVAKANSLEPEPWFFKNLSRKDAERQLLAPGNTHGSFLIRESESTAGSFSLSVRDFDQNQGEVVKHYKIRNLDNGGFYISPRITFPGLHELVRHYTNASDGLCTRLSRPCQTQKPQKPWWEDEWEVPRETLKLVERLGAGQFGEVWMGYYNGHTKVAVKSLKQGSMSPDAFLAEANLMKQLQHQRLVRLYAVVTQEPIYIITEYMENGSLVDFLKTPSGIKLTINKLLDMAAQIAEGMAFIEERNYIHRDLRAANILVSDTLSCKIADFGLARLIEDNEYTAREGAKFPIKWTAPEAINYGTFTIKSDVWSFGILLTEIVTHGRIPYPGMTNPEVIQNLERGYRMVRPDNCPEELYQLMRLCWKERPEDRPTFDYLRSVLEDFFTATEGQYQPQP
Vascular endothelial growth factor receptor 2, sequence (P35968 whole entry): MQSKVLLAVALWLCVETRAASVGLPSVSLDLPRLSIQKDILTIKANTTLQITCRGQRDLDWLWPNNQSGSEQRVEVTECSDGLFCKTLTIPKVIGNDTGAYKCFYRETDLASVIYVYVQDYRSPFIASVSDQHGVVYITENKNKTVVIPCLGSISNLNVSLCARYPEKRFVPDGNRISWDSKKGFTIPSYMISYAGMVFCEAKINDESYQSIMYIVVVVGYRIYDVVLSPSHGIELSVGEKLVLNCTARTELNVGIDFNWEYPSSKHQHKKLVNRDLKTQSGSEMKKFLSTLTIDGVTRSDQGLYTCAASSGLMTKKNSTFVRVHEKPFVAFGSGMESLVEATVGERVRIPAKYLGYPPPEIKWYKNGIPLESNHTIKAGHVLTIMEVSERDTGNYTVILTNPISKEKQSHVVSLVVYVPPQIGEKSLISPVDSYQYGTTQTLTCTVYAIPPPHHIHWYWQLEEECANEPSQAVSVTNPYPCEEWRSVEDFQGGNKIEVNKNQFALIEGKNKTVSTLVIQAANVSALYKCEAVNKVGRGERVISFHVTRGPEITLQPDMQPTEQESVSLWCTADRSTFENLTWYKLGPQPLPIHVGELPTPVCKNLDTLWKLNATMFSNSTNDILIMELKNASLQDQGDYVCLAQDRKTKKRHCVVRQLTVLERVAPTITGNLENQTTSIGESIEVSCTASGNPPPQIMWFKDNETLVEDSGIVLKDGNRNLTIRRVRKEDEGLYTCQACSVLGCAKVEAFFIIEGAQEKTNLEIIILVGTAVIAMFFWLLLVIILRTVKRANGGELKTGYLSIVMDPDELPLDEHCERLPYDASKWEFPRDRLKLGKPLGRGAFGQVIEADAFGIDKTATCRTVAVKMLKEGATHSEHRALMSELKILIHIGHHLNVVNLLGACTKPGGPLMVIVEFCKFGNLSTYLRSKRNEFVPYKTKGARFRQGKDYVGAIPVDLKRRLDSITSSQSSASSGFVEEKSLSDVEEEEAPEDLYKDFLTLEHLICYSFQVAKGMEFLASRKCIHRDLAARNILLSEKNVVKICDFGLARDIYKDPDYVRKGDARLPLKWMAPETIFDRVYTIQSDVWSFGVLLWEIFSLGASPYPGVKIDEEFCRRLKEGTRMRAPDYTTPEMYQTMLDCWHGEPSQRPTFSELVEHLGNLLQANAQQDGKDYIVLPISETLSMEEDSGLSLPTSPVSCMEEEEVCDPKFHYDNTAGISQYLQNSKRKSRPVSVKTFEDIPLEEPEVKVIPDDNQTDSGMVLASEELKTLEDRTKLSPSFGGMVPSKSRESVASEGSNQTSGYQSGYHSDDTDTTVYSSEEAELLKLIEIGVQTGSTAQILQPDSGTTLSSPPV

Compound	IC50 [1]	IC50 [2]	IC50 [5]	IC50 [6]	solubility [13, 21]	solubility [14, 22]	solubility [17]	IC50 [3]	IC50 [4]	also measured
COc1cc2nccc(Oc3ccc4c(c3)OCCN4C(=O)Nc3ccc(F)cc3)c2cc1OC	90 nM	3 nM	1100 nM	1500 nM	41 µg/mL (≈ 86.2 µM)	> 200 µg/mL	3.3 µg/mL (≈ 6.94 µM)	300 nM	2 nM	Cmax [12]: 410 ng/mL; half-life [7]: 3 h; microsomal CLint [8]: 17 µL/min/mg; bioavailability [15]: 81%; microsomal CLint [9]: 74 µL/min/mg; Vd [10]: 2.1 L/kg; Tmax [16]: 2.7 h; clearance [11]: 13.7 mL/min/kg; AUC(0-inf) [18]: 2600 ng·h/mL
CNC(=O)c1cc(Oc2ccc3c(c2)OCCN3C(=O)Nc2ccc(Cl)cc2)ccn1	> 4000 nM	95 nM	> 4000 nM	> 4000 nM	–	–	–	> 1000 nM	> 1000 nM	–
COc1cc2nccc(Oc3ccc4c(C(=O)NC(C)C)cccc4c3)c2cc1OC	–	–	–	–	5.6 µg/mL (≈ 13.4 µM)	> 200 µg/mL	< 1 µg/mL	–	–	–
COc1cc2nccc(Oc3ccc4c(C(=O)Nc5ccc(F)cc5)cccc4c3)c2cc1OC	–	–	–	–	1.3 µg/mL (≈ 2.77 µM)	67 µg/mL (≈ 143 µM)	< 1 µg/mL	–	–	–
COc1cc2nccc(Oc3ccc4c(c3)OCCN4C(=O)NCc3ccccc3)c2cc1OC	500 nM	53 nM	1600 nM	> 4000 nM	–	–	–	> 1100 nM	237 nM	–
O=C(Nc1ccc(Cl)cc1)N1CCOc2cc(Oc3ncnc4[nH]ccc34)ccc21	> 4000 nM	77 nM	> 4000 nM	> 4000 nM	–	–	–	> 1000 nM	230 nM	–
COc1cc2nccc(Oc3ccc4c(c3)OCCN4C(=O)NC(C)C)c2cc1OC	1000 nM	40 nM	1200 nM	> 4000 nM	14 µg/mL (≈ 33.1 µM)	> 200 µg/mL	3 µg/mL (≈ 7.08 µM)	1100 nM	52 nM	–
COc1cc2nccc(Oc3ccc4c(c3)OCCN4C(N)=O)c2cc1OC	> 4000 nM	58 nM	> 4000 nM	> 4000 nM	–	–	–	1100 nM	280 nM	–
COc1cc2nccc(Oc3ccc4c(C(=O)Nc5ccc(Cl)cc5)cccc4c3)c2cc1OC	–	–	–	–	1.4 µg/mL (≈ 2.89 µM)	–	< 1 µg/mL	–	8 nM	–
COc1cc2nccc(Oc3ccc4c(c3)OCCN4C(=O)Nc3ccc(Cl)cc3)c2cc1OC	–	–	–	–	–	–	–	–	–	Cmax [12]: 810 ng/mL; solubility ([13]; simulated gi fluid): 33 µg/mL (≈ 67.1 µM); AUC [19]: 2.8 µM·h; solubility ([14]; buffer): 28 µg/mL (≈ 56.9 µM); half-life [7]: 6.4 h; microsomal CLint [8]: < 14 µL/min/mg; bioavailability [15]: 95%; microsomal CLint [9]: 44 µL/min/mg; Vd [10]: 1.8 L/kg; Cmax [20]: 180 nM; Tmax [16]: 3.3 h; clearance [11]: 4 mL/min/kg; AUC(0-inf) [18]: 7900 ng·h/mL
COc1cc2nccc(Oc3ccc4c(C(=O)Nc5cccc(Cl)c5)cccc4c3)c2cc1OC	–	–	–	–	36 µg/mL (≈ 74.2 µM)	9.5 µg/mL (≈ 19.6 µM)	< 1 µg/mL	–	–	–
Cc1ccc(NC(=O)N2CCOc3cc(Oc4ncnc5[nH]ccc45)ccc32)cc1	> 4000 nM	26 nM	> 4000 nM	> 4000 nM	–	–	–	> 1000 nM	230 nM	–
CNC(=O)N1CCOc2cc(Oc3ccnc4cc(OC)c(OC)cc34)ccc21	2400 nM	40 nM	> 4000 nM	> 4000 nM	130 µg/mL (≈ 329 µM)	> 200 µg/mL	46 µg/mL (≈ 116 µM)	370 nM	100 nM	–
COc1cc2nccc(Oc3ccc4c(C(=O)Nc5ccc(C)cc5)cccc4c3)c2cc1OC	–	–	–	–	9.4 µg/mL (≈ 20.2 µM)	> 200 µg/mL	< 1 µg/mL	–	–	–
CCNC(=O)N1CCOc2cc(Oc3ccnc4cc(OC)c(OC)cc34)ccc21	1500 nM	1 nM	1400 nM	> 4000 nM	–	–	–	780 nM	23 nM	–
CNC(=O)c1cccc2cc(Oc3ccnc4cc(OC)c(OC)cc34)ccc12	–	–	–	–	3 µg/mL (≈ 7.72 µM)	> 200 µg/mL	1.4 µg/mL (≈ 3.6 µM)	–	–	–
CNC(=O)c1cc(Oc2ccc3c(c2)OCCN3C(=O)Nc2ccc(C)cc2)ccn1	> 4000 nM	62 nM	> 4000 nM	> 4000 nM	–	–	–	> 1000 nM	> 1000 nM	–
COc1cc2nccc(Oc3ccc4c(c3)OCCN4C(=O)Nc3ccccc3)c2cc1OC	188 nM	1 nM	650 nM	386 nM	–	–	–	340 nM	0.6 nM	half-life [7]: 1.2 h; microsomal CLint [8]: 62 µL/min/mg; microsomal CLint [9]: 122 µL/min/mg; Vd [10]: 2.1 L/kg; clearance [11]: 30 mL/min/kg

The next lines start with results.

IC50 [1]	IC50 [2]	IC50 [5]	IC50 [6]	solubility [13, 21]	solubility [14, 22]	solubility [17]	Compound	IC50 [3]	IC50 [4]	also measured
78 nM	40 nM	210 nM	> 4000 nM	–	–	–	COc1cc2nccc(Oc3ccc4c(c3)OCCN4C(=O)N[C@H](C)c3ccccc3)c2cc1OC	1100 nM	250 nM	–
18 nM	1 nM	460 nM	260 nM	–	–	–	COc1cc2nccc(Oc3ccc4c(c3)OCCN4C(=O)N[C@@H](C)c3ccccc3)c2cc1OC	300 nM	3 nM	half-life [7]: 2.3 h; microsomal CLint [8]: 543 µL/min/mg; microsomal CLint [9]: 188 µL/min/mg; Vd [10]: 1.4 L/kg; clearance [11]: 16.3 mL/min/kg
2200 nM	19 nM	290 nM	2200 nM	–	–	–	COc1cc2nccc(Oc3ccc4c(c3)OCCN4C(=O)Nc3ccccc3Cl)c2cc1OC	230 nM	73 nM	–
63 nM	0.2 nM	370 nM	1000 nM	22 µg/mL (≈ 46.7 µM)	> 200 µg/mL	< 1 µg/mL	COc1cc2nccc(Oc3ccc4c(c3)OCCN4C(=O)Nc3ccc(C)cc3)c2cc1OC	280 nM	3 nM	Cmax [12]: 300 ng/mL; half-life [7]: 4.4 h; microsomal CLint [8]: 31 µL/min/mg; bioavailability [15]: 47%; microsomal CLint [9]: 104 µL/min/mg; Vd [10]: 2.8 L/kg; Tmax [16]: 1 h; clearance [11]: 12 mL/min/kg; AUC(0-inf) [18]: 1300 ng·h/mL
4 nM	1 nM	230 nM	9 nM	28 µg/mL (≈ 56.9 µM)	120 µg/mL (≈ 244 µM)	< 1 µg/mL	COc1cc2nccc(Oc3ccc4c(c3)OCCN4C(=O)Nc3cccc(Cl)c3)c2cc1OC	220 nM	0.4 nM	–
–	–	350 nM	–	–	–	–	COc1cc2nccc(Oc3ccc4c(c3)OCCN4C(=O)Nc3cccc(C)c3)c2cc1OC	190 nM	0.6 nM	–
150 nM	26 nM	500 nM	1500 nM	–	–	–	COc1cc2nccc(Oc3ccc4c(c3)OCCN4C(=O)NCc3ccc(C)cc3)c2cc1OC	1100 nM	360 nM	–
19 nM	0.5 nM	260 nM	430 nM	–	–	–	COc1cc2nccc(Oc3ccc4c(c3)OCCN4C(=O)Nc3ccc(C)cc3)c2cc1C(N)=O	300 nM	1 nM	Cmax [12]: 160 ng/mL; half-life [7]: 1.6 h; microsomal CLint [8]: 62 µL/min/mg; bioavailability [15]: 28%; microsomal CLint [9]: 96 µL/min/mg; Vd [10]: 1.4 L/kg; Tmax [16]: 2.3 h; clearance [11]: 14.3 mL/min/kg; AUC(0-inf) [18]: 650 ng·h/mL
21 nM	0.6 nM	160 nM	290 nM	–	–	–	COc1cc2nccc(Oc3ccc4c(c3)OCCN4C(=O)Nc3ccc(Cl)cc3)c2cc1C(N)=O	290 nM	1 nM	Cmax [12]: 820 ng/mL; half-life [7]: 2.6 h; microsomal CLint [8]: 48 µL/min/mg; bioavailability [15]: 46%; microsomal CLint [9]: 25 µL/min/mg; Vd [10]: 0.5 L/kg; Tmax [16]: 2.3 h; clearance [11]: 3.17 mL/min/kg; AUC(0-inf) [18]: 4500 ng·h/mL
27 nM	1 nM	410 nM	1600 nM	–	–	–	COc1cc2nccc(Oc3ccc4c(c3)OCCN4C(=O)Nc3ccccc3C)c2cc1OC	910 nM	45 nM	–

From ChEMBL document CHEMBL1144028, “Novel 2,3-dihydro-1,4-benzoxazines as potent and orally bioavailable inhibitors of tumor-driven angiogenesis” (J Med Chem, 2008)
